Assay outcomes (PubChem)
Most compounds without a hit are left out; they make up all but 4.3% or so of the library.
BB579 growth dn = chemicals that inhibit yeast BB579 growth in restrictive medium (lifespan-shortening candidates). 140,000 compounds, 0.51% hits. S. cerevisiae BB579 growth, OD615, 48 h. inhibition, % at 10 µM;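 active = inhibition above a set limit, 3 SD over the mean compound inhibition, cut at about 44% in these data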
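System: Saccharomyces cerevisiae DeaD strain BB579, replicative lifespan model yeast. Buffer or medium: restrictive glucose-based CSMM-D medium. Doses: one dose, 10 µM compound with 0.25% DMSO. Timing: 4 h preincubation and 48 h exposure at 30 °C. Detection: turbidity as optical density at 615 nm. Benchmarks: amphotericin B 10 µg/mL, positive.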
RAM network inh = yeast RAM network inhibition; 190,000 compounds, 1.8% hits; S. cerevisiae dse1pr::URA3 reporter, 5-FOA growth OD615, 2 d; analog-sensitive cbk1-as2 kinase mutant strain; inhibition, % at 50 µM; AID 868;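 active = inhibition above a set limit, 3 SD over mean compound inhibition, cut at about 8.4% in these data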;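 also: 0% = DMSO-only wells with no growth and 100% = 10 µM 1-NA-PP1 full growth; inhibition rescues growth on 5-FOA so higher OD means more RAM inhibition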
Yeast life ext = yeast lifespan extension. inhibition of the nicotinamide effect, % at 10 µM. 130,000 compounds, 0.68% hits. AID 775. S. cerevisiae growth with nicotinamide, OD615; deaD strain in restrictive glucose medium;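 active = inhibition above a set limit, placed 3 SD over the median of all compounds, cut at about 26% in these data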;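 also: 0% = nicotinamide-treated wells and 100% = cells grown without nicotinamide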
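Buffer or medium: CSMM-D glucose medium, restrictive; test system: modified budding yeast, DeaD strain; compound: single dose 10 µM compound, 0.25% DMSO; schedule: culture preincubation 4 h, compound exposure 48 h, both 30 °C; detection: optical density (absorbance) at 615 nm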
WT yeast gro inh = growth inhibition of WT yeast, mitochondrial fusion screen; mitochondrial fusion phenotypic screen, WT strain; inhibition, % at 10 µM; 190,000 compounds, 2.1% hits; in the data active = inhibition above about 58%; tested in S. cerevisiae
RAM 5-FOA = RAM network inhibition, efflux-deficient strain; S. cerevisiae efflux-deficient reporter strain, 5-FOA growth OD615, 2 days; max inhibition, %; shares compounds with RAM network inh; 1,200 tested, under 10 active; call rule not given here;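 also: plate controls were vehicle for no effect and reference inhibitor for full effect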
An asterisk follows results filed as active; / = no result given.

SMILES | BB579 growth dn | RAM network inh | Yeast life ext | WT yeast gro inh | RAM 5-FOA
COc1ccc(C(C)(C)C)cc1NC(=O)COC(=O)c1cc(SC)ccc1Cl | -24 | 13* | -3 | 0 | 4
COc1cccc(C(=O)/C=C/c2ccc(N3CCCCC3)c([N+](=O)[O-])c2)c1 | -48 | 19* | 22 | -9 | 5
CCC(C(=O)Nc1ccsc1C(=O)OC)c1ccccc1 (centres undefined) | / | 17* | / | -7 | 3
O=C(NC(NC(=S)Nc1cccc(Cl)c1)C(Cl)(Cl)Cl)OCc1ccccc1 (centres undefined) | 5 | 6 | 0 | 50 | /
Cc1noc(NS(=O)(=O)c2ccc(N/C=C\C(=O)c3ccc(Br)cc3)cc2)c1C | / | 12* | / | 3 | 3
COc1ccc(S(=O)(=O)n2nc(OC(C)=O)cc2N)cc1 | / | 0 | / | 3 | /
CCOc1cc(S(=O)(=O)N2CCCCC2)ccc1Cl | 7 | 0 | -4 | 6 | /
Cc1ccc(-n2nnnc2SCC(=O)Nc2cccc(NC(=O)c3ccco3)c2)cc1C | -29 | 3 | -11 | -10 | /
COC(=O)n1c(=O)oc2cc(S(=O)(=O)N3CCOCC3)ccc21 | -17 | 2 | -1 | -4 | /
O=C(c1cc(-c2ccccc2)nc2ccccc12)N1CCc2ccccc2C1 | -27 | 4 | 1 | 71* | /
Cc1cccn2c(=O)c(C=NCCO)c(NCc3ccco3)nc12 | -40 | 4 | -3 | 0 | /
CN(C)S(=O)(=O)c1ccc2[nH]cc(/C=C/c3nc4ccccc4c(=O)n3-c3ccccc3)c2c1 | -34 | 13* | -3 | 27 | 6
CCOC(=O)c1c(NC(=O)c2ccco2)sc2c1CCCC2 | -46 | 1 | -5 | 8 | /
Cc1cc(Nc2ccccc2)nn1C(=O)c1ccc([N+](=O)[O-])cc1 | -40 | 5 | / | -6 | /
Cc1ccc(S(=O)(=O)n2nc(C)cc2C)cc1 | -30 | 0 | -7 | 2 | /
Cn1c(SCC(=O)Nc2ccc(NC(=O)c3cccs3)cc2)nnc1-c1ccncc1 | -33 | 5 | / | -19 | /
Fc1cc(Br)ccc1NC(=S)Nc1ccccc1 | -7 | -1 | -5 | 7 | /
Cc1oc(-c2cc(Cl)cc(Cl)c2)cc1C(=O)NCCc1ccccc1 | -41 | 13* | 0 | 52 | 3
COc1cc(/C=N/OCC(=O)NC23CC4CC(CC(C4)C2)C3)ccc1OCc1ccccc1 | -35 | 12* | 3 | 50 | 4
ClCc1csc(-c2ccccc2Cl)n1 | / | 0 | / | 16 | /
COc1ccc(CCC(C)Nc2ccc(F)cc2)cc1 (centres undefined) | -3 | -1 | -7 | -3 | /
CCN(CC)S(=O)(=O)c1cccc(C(=O)c2c(C)cc3ccccn23)c1 | -53 | 15* | 12 | 31 | 2
O=C(COC(=O)CNC(=O)c1ccccc1)Nc1ccc(S(=O)(=O)N2CCOCC2)cc1 | / | 0 | / | 1 | /
CCN(CC)c1nc(SCCOC(=O)Nc2ccccc2)nc(N(CC)CC)n1 | -41 | 18* | / | 12 | 8
CCc1ccc(C(=O)OCC(=O)c2c(N)n(CC(C)C)c(=O)n(C)c2=O)cc1 | / | 1 | / | 14 | /
SMILES | BB579 growth dn | RAM network inh | Yeast life ext | WT yeast gro inh | RAM 5-FOA
COc1ccccc1NS(=O)(=O)c1ccc2oc(SCc3ccc(F)cc3)nc2c1 | -45 | 14* | 9 | 39 | 3
COc1ccc(-c2nc3c(c(=O)[nH]c(=O)n3Cc3ccccc3)n2C)cc1 | -20 | 2 | -6 | -20 | /
CCCN(CCC)C1=CC(=[N+]2CCCC2)CC(C)(C)C1 | -21 | 1 | 7 | -6 | /
Cn1c(=O)c2c(ncn2CC(=O)OCC(=O)NC(c2ccccc2)c2ccccc2)n(C)c1=O | -38 | 14* | -4 | 17 | 1
O=C(OCC#CCSc1nnc(-c2ccc(Br)cc2)o1)c1cccs1 | -24 | 16* | 8 | 20 | 14
O=C(CSc1ccc(Cl)cc1)N1CCN(c2ccc(Cl)cc2[N+](=O)[O-])CC1 | -49 | 13* | 24 | 3 | 4
CC(/C=C/c1ccc(O)cc1)=N/O | -15 | 0 | / | -13 | /
Cc1cccc(N(CC(=O)NC2CCCCC2)C(=O)Cn2nnc(-c3ccc(C)o3)n2)c1 | / | 2 | / | -7 | /
O=C(c1ccccc1)c1sc(N2CCCCCC2)nc1-c1ccccc1 | -58 | 12* | 2 | 6 | 4
CC(NC(=O)COC(=O)c1cc(NS(=O)(=O)c2ccc(Cl)c([N+](=O)[O-])c2)ccc1O)C1CC2CCC1C2 (centres undefined) | -55 | 3 | 11 | -6 | /
O=C(/C=C/c1cccc(Br)c1)N1CCN(c2cccc(C(F)(F)F)c2)CC1 | -33 | 16* | 4 | 67* | 3
CCOCCCNC(=S)N1CCCN(c2nc3c(C)c(C)ccc3cc2C#N)CC1 | / | 22* | / | 74* | 7
CCNC(=O)CN1C(=O)NC(Cc2ccccc2)(Cc2ccccc2)C1=O | / | 0 | / | 2 | /
COc1ccc(OC)c(-c2csc(NC(=O)CSc3ccccc3)n2)c1 | -26 | 11* | 1 | 44 | 4
CCOC(=O)C1(CCOc2ccccc2)CCN(C(=O)c2ccc(-n3cccn3)cc2)CC1 | / | 19* | / | 43 | 1
O=C(CSc1nnc(-c2ccncc2)n1-c1ccccc1Cl)Nc1ccc(C(=O)O)cc1 | / | 12* | / | -10 | 3
COc1ccc(S(=O)(=O)/N=C2/C=CC(=O)C(C)=C2C)cc1 | -46 | 1 | -5 | 7 | /
Cc1cc(N=Cc2c(O)ccc3cc(Br)ccc23)no1 | 41 | 0 | 21 | 0 | /
COc1ccc(S(=O)(=O)NCCSCc2cccc(C)c2)cc1Br | -32 | 12* | -2 | 65* | 1
CCCCC(=O)Oc1ccccc1C1SCc2cc(C)c(C)cc2CS1 | -15 | 6 | 5 | 8 | /
CC(=O)Nc1ccc(OCC(O)Cn2c3ccccc3c3ccccc32)cc1 (centres undefined) | 5 | 0 | -8 | 41 | /
O=C(CCCCN1CCCCC1)c1ccc2c(c1)Cc1ccccc1-2 | / | 1 | / | 33 | /
COC(=O)c1nn(-c2ccc(OC)cc2)c(=O)cc1O | / | 1 | / | 2 | /
O=c1c2ccccc2c(-c2ccccc2)nn1Cc1ccc(Cl)cc1 | -34 | 14* | -17 | 51 | 2
COc1ccc(Oc2nc3ccccc3nc2C(F)(F)F)cc1 | -42 | 1 | -11 | 0 | /
SMILES | BB579 growth dn | RAM network inh | Yeast life ext | WT yeast gro inh | RAM 5-FOA
CCOC(=O)C1CN(S(=O)(=O)c2ccccc2)c2cc(S(=O)(=O)CC)ccc2O1 (centres undefined) | -12 | 1 | -4 | -17 | /
CCOc1ccc(-n2c(C)nc(O)c2N=Nc2ccccc2)cc1 | / | 14* | / | -9 | 4
CCC1CCc2c(sc(NC(=O)CSc3nc(-c4ccco4)cc(C(F)(F)F)n3)c2C#N)C1 (centres undefined) | -41 | 4 | 1 | -1 | /
Cc1ccc(-c2ccc(C(=O)NCc3ccccc3)o2)c2ccccc12 | -38 | 12* | 0 | 34 | 2
COCCCNC(=O)c1ccccc1Oc1ccccc1 | -30 | 0 | -8 | 0 | /
O=C(Nc1nc(-c2ccccc2)c(C(=O)c2ccccc2)s1)c1ccc(S(=O)(=O)N2CCCC2)cc1 | -17 | 7 | -2 | 3 | /
